The values that follow come from ChEMBL document CHEMBL1123504, “2,3-Dialkyl(dimethylamino)indoles: interaction with 5HT1, 5HT2, and rat stomach fundal serotonin receptors” (J Med Chem, 1986).

For assay [1], the species on record is Rattus norvegicus. Description: Tested for cumulative contractile concentration -response curves for serotonin in the rat jugular vein.
For assay [2], the target named is Serotonin 2 (5-HT2) receptor (Rattus norvegicus, UniProt P30994+P08909+P14842). Description: Binding affinity towards 5-hydroxytryptamine 2 receptor in rat brain cortical membranes. Format: cell membranes. The gist of the method: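 5HT2 site, [3H]spiperone binding to cortical membranes of 150-200-g male Wistar rats, preincubated to deplete endogenous 5HT; […] per 1 mL Tris buffer. Nonspecific binding defined with 10^-6 M lysergic acid diethylamide. IC50 taken as 50% inhibition of specific binding, 10 concentrations from 10^-9 to 10^-4 M.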

Assay [3] concerns the target T1, Serotonin 1 (5-HT1) receptor (Rattus norvegicus, UniProt P28564+P30940+P19327+P28565). Kind of assay: Binding affinity towards 5-hydroxytryptamine 1 receptor in brain cortical membranes of rat. The class given is cell membranes. The gist of the method: (§1)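 Rat 5HT1 site: cortical membranes from 150-200-g male Wistar rats, preincubated in buffer to remove endogenous 5HT; […] per sample in 1 mL Tris buffer. [3H]-5HT at 2.3-2.6 nM; nonspecific binding with 10^-5 M 5HT. IC50 = 50% inhibition of specific binding, from 10 concentrations spanning 10^-9 to 10^-4 M.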

The species named for assay [4] is Rattus norvegicus. Description: Tested for noncumulative contractile concentration -response curves for serotonin in the rat fundus. The class given is functional. The method in brief:
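Isolated rat stomach fundus strips, four per fundus, in 10 mL modified Krebs. Noncumulative serotonin curves, about 2 min contact per concentration, washout every 15-20 min, maximal contraction read. Antagonist or buffer for 1 h, then curve repeated; one antagonist concentration per tissue. KB = [B]/(dose ratio - 1) from ED50 shift, reported as -log KB.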

Assay [5] has as its target T1, Serotonin 1 (5-HT1) receptor. Kind of assay: Tested for its binding affinity towards 5-hydroxytryptamine 1 receptor in rat. The method in brief: as §1
For assay [6], the species on record is Rattus norvegicus. Description: Tested for cumulative contractile concentration -response curves for serotonin in the rat jugular vein.

One may read the IC50 as the concentration needed to halve the response being measured. Higher therefore signals lower potency. For `CCc1c(C)n(CC)c2ccc(N(C)C)cc12`, the “-Log KB” value in the assay filed under Rattus norvegicus [1] worked out at 6.45; in the assay filed under Rattus norvegicus [4] it was 7.01. In addition, the IC50 in assay [2] and in assay [3] was greater than 1000 nM each time.
Consider `CCc1c(C)n(C)c2ccc(N(C)C)cc12`, for which the “-Log KB” value in the assay listed under Rattus norvegicus [1] is on record as 6.51; in the assay listed under Rattus norvegicus [4], 7.32. Further, the IC50 in assay [2] and in assay [3] was greater than 1000 nM throughout.
Take `CCc1c(C)n(C(=O)c2ccc(F)cc2)c2ccc(N(C)C)cc12`: the IC50 in assay [2] and in assay [5] was greater than 1000 nM in each case. Also, the “-Log KB” value in the assay listed under Rattus norvegicus [4] is less than 5.
Turning to `CCc1c(C)n(C(C)C)c2ccc(N(C)C)cc12`, the IC50 in assay [2] and in assay [3] was greater than 1000 nM each time. The “-Log KB” value in the assay listed under Rattus norvegicus [6] was 7.28; in the assay listed under Rattus norvegicus [4], 7.
With `CCc1c(C)[nH]c2ccc(N(C)C)cc12`, the entries for the “-Log KB” value in the assay filed under Rattus norvegicus [1] and in the assay filed under Rattus norvegicus [4] were 4.93 and 7.3, respectively. The IC50 in assay [2] and in assay [3] was greater than 1000 nM each time.
Consider `CCc1c(C)n(C)c2c(N(C)C)cccc12`, for which the IC50 in assay [2] and in assay [3] was greater than 1000 nM each time. Also, the “-Log KB” value in the assay filed under Rattus norvegicus [4] is less than 5.5.
On to `CCc1c(C)[nH]c2ccc(N(C)C)c(Cl)c12`, for which the IC50 in assay [2] and in assay [3] was greater than 1000 nM throughout. Besides, the “-Log KB” value in the assay listed under Rattus norvegicus [4] turned out to be 6.86.
With `CCCn1c(C)c(CC)c2cc(N(C)C)ccc21`, the IC50 in assay [2] and in assay [3] was greater than 1000 nM in each case. Besides, the “-Log KB” value in the assay filed under Rattus norvegicus [4] stood at 6.57.
For `CCc1c(C)n(C)c2ccc(NC(=O)Nc3cccc(C(F)(F)F)c3)cc12`, the “-Log KB” value amounted to 5.18 in the assay listed under Rattus norvegicus [1] and 7.16 in the assay filed under Rattus norvegicus [4]. The IC50 in assay [2] and in assay [3] was greater than 1000 nM in each case.
Take `CCc1c(C)c2cc(N(C)C)ccc2n1C`: the IC50 in assay [2] and in assay [3] was greater than 1000 nM in each case. The “-Log KB” value in the assay listed under Rattus norvegicus [6] stood at 6.48; in the assay listed under Rattus norvegicus [4] it was 6.69.
`Cc1c(C)n(C)c2ccc(N(C)C)cc12`: the IC50 in assay [2] and in assay [3] was greater than 1000 nM in each case. In addition, in the assay filed under Rattus norvegicus [4], the “-Log KB” value is given as 6.71.
